Non-standard residues stand in square brackets, D forms with d. Residues, ends and D or L forms follow the SMILES beside them.
Legend:
Ad = target: T1, Ad (Mus musculus, UniProt P01921+P04228); assay: Competition for antigen presentation of OVA 323-339 to hybridoma DO11.10; format: cell-based
T1 sequence (P01921 28-265): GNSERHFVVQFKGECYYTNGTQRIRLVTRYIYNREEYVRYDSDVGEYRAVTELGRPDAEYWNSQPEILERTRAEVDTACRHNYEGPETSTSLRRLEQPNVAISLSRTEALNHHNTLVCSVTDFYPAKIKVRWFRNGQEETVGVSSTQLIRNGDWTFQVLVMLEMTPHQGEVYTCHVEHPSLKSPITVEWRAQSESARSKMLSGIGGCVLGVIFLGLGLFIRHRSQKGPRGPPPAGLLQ
T1 sequence (P04228 24-256): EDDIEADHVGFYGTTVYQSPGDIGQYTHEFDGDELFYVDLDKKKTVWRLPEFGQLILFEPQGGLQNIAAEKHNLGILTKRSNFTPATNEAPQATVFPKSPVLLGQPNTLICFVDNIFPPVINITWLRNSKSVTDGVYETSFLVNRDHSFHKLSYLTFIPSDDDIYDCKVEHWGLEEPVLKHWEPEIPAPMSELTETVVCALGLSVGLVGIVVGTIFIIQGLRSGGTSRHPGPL
In short: (§1)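 LK cells (2.5 × 10^4/well) served as APC. They were preincubated 24 h with antigenic peptide plus competitor peptide in RPMI 1640 with 10% FCS, then irradiated (2,000 rad) and washed. Hybridoma cells (5 × 10^4/well) were added for 24 h. Supernatant was transferred to 10^4 CTLL cells, and IL-2 was read as thymidine uptake over the last 4 h of the 24-h CTLL culture.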

NOD mice [1] = assay: Mortality and hypersensitivity during chronic treatment, first experiment; format: in vivo, mouse (NOD); details: after 10-18 wk of treatment; 500 nmol chronic
In short: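 Female NOD mice from 3 wk of age got 500 nmol test peptide in HBSS, i.p. and s.c. at multiple sites. Schedule: five times/week for 3 wk, five times/week for a further 3 wk, then twice weekly to 22-23 wk. Groups: 18 test-peptide, 12 nonblocking-peptide and 18 HBSS-only mice.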

NOD mice [2] = assay: Mortality and symptoms during chronic treatment, second experiment; format: in vivo, mouse (NOD)
In short: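 Female NOD mice received 500 nmol test peptide in HBSS, i.p. and s.c., from 3 wk of age for 20 wk. Thereafter peptide was co-injected with ketotifen 3 mg/kg […] (13 mice). Controls were ketotifen only (15) and HBSS only (15).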

[3] = Peptide-specific antibodies by ELISA in sera of chronically treated mice; format: in vivo, mouse (NOD); details: for peptide-specific IgG antibodies / peptide-specific IgM antibodies: ELISA, sera of chronically treated mice
In short: (§2)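 ELISA on sera of individual chronically peptide-treated NOD mice at several time points. Wells were coated with 250 ng peptide in PBS at 4°C overnight and blocked with 2% BSA, 37°C, 30 min. Diluted sera ran 1 h at 37°C, then phosphatase-conjugated anti-mouse Ig, IgG or IgM (1:500) 2 h at 37°C. p-Nitrophenyl phosphate (1 mg/ml) ran 45 min, read at OD 405. Uncoated-well background was subtracted from duplicate means.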

[4] = Peptide-specific antibodies in mice of the Fig. 3 B experiment; format: in vivo, mouse (NOD); details: data not shown
In short: as §2

[5] = tested on: NOD class II MHC molecule Ag7; assay: Competition for antigen presentation of HEL 8-29 to T cell hybridoma 2D12.1; format: cell-based, mouse (NOD); details: APC NOD splenocytes, 80 nM HEL 8-29, competitor up to 100 μM
In short: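 NOD splenocytes (2.5 × 10^5/well) served as APC. They were held 24 h with antigenic peptide and competitor in RPMI 1640 + 10% FCS, then irradiated at 2,000 rad and washed before 5 × 10^4 hybridoma cells were added. After 24 h, supernatant went onto 10^4 CTLL cells. IL-2 was measured by thymidine incorporation during the final 4 h of the 24-h CTLL culture.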

Ek = assay: Competition for antigen presentation of HEL 1-18 to hybridoma 2G7.1; format: cell-based, mouse; details: APC LK cells, 2 μM HEL 1-18, competitor up to 100 μM
In short: as §1

Ed = assay: Competition for antigen presentation of HEL 105-120 to hybridoma 1H11.3; format: cell-based, mouse; details: APC LK cells, 500 nM HEL 105-120, competitor up to 100 μM
In short: as §1

[6] = tested on: NOD mice, spontaneous autoimmune diabetes; assay: Prevention of spontaneous diabetes in female NOD mice, first experiment; format: in vivo, mouse (NOD)
In short: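 Female NOD mice from an SPF in-house colony were dosed from 3 wk of age with 500 nmol peptide in HBSS, i.p. and s.c. at multiple sites. The schedule was five times weekly for 3 wk, five times weekly for 3 wk more, then twice weekly to 22-23 wk. Arms: test peptide (18 mice), nonbinding control peptide (12), HBSS (18). Monitoring began at 10 wk; blood glucose ≥200 mg/dl counted as diabetic.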

Ag7 = assay: Screening: binding to Ag7; format: cell-based, mouse (NOD); details: screening of peptide panel
[7] = tested on: Ag7-restricted T cell response; details: cited from earlier work

Compound | IC50 (Ad) [µM] | mortality (died/total) (NOD mice [1]) | mortality (NOD mice [2]; P1 mixed with ketotifen (3 mg/kg) after 20 wk of treatment) | symptoms after adding ketotifen (NOD mice [2]; P1 mixed with ketotifen (3 mg/kg) after first signs of postinjection fatigue (20 wk of treatment)) | peptide-specific IgG antibodies [3] | peptide-specific IgM antibodies [3] | fraction of mice antibody negative ([3]; after 13 wk of treatment) | animals producing antibodies against the peptide [4] | effect on antigen presentation by Ag7 [5] | effect on antigen presentation by Ad (Ad; APC LK cells, 1 μM OVA 323-339, hybridoma DO11.10, competitor up to 100 μM) | effect on antigen presentation by Ek (Ek) | effect on antigen presentation by Ed (Ed) | plateau level of diabetic animals ([6]; by 22 wk of age, control groups (P2, 12 mice, or solvent)) [%] | effect on spontaneous diabetes (summary) ([6]; chronic administration from 3 wk of age on, female NOD mice) | fraction of mice nonresponders ([3]; chronic treatment) | binding to Ag7 (Ag7) | Ag7-restricted T cell response of NOD mice [7]
CC(C)[C@H](NC(=O)[C@@H](NC(=O)[C@H](Cc1ccc(O)cc1)NC(=O)[C@@H](NC(=O)[C@H](N)Cc1ccc(O)cc1)[C@@H](C)O)[C@@H](C)O)C(=O)N[C@@H](Cc1c[nH]cn1)C(=O)N[C@@H](C)C(=O)N[C@@H](C)C(=O)N[C@@H](Cc1c[nH]cn1)C(=O)N[C@@H](C)C(=O)N[C@@H](Cc1ccc(O)cc1)C(=O)N[C@H](C(=O)N[C@@H](Cc1ccc(O)cc1)C(=O)N[C@@H](C(=O)O)[C@H](C)O)[C@@H](C)O [P1, yTYTVHAAHAYTYt] (H-[dY]TYTVHAAHAYTY[dT]-OH) | ~20 | 6/18 | no mortality occurred | symptomless | IgG | no IgM | Approximately half | 3 of 13 animals |  |  |  |  |  |  |  |  | 
KMKMVHAAHAKMKM [P2] |  | 1/12 |  |  | no IgG | exclusively of IgM isotype |  |  | not that by As7 | inhibited antigen presentation | inhibited antigen presentation | not that by As7 and Ea | 60 | no effect on the disease | Approximately half | fails to bind | 
sheep insuline: sheep insulin used as antigen in NOD mice |  |  |  |  |  |  |  |  |  |  |  |  |  |  |  |  | strong
